Values after ≈ are worked out from the molar mass of the structure shown. Active and inactive are the calls of the source. The rule behind the calls is not given here.
Key:
[1] = system: Staphylococcus aureus; assay: Antibacterial activity against Staphylococcus aureus Smith infected in sc dosed mouse administered 1 hr post infection; assay type: functional
Procedure, shortened: (§1)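 Infected mice were treated subcutaneously or orally. Protection is expressed as CD50 in mg/kg, as the total dose given.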

[2] = system: Escherichia coli; assay: Antibacterial activity against Escherichia coli 8 infected in sc dosed mouse administered 1 hr post infection; assay type: functional; procedure, shortened: as §1
[3] = system: Klebsiella aerogenes; assay: Antibacterial activity against Klebsiella aerogenes after 18 hrs by serial dilution method; assay type: functional
Procedure, shortened: (§2)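 MICs by serial dilution on nutrient agar. Inoculum 0.001 mL of undiluted overnight broth culture. Plates incubated at 37 °C for 18 h before reading.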

[4] = system: Escherichia coli; assay: Antibacterial activity against Escherichia coli 8 infected in sc dosed mouse administered 1 hr and 5 hrs post infection; assay type: functional; procedure, shortened: as §1
[5] = Drug level in mouse blood at 50 mg/kg, po after 1 hr by microbiological assay; assay type: ADME, organism-based; design: dose 50 mg/kg, route oral; settings: read-out: Drug uptake
Procedure, shortened: (§3)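 Mice given a single 50 mg/kg dose by the route in the line. Groups of five killed at each time point and blood taken from the cut axilla, heparinized and stored at 4 °C. Blood assayed the same day by large-plate microbiological assay with Sarcina lutea NCTC 8340, overnight at 30 °C. Standards made in mouse blood, with pH 7.2 phosphate-buffered saline as diluent.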

[6] = Drug level in mouse blood at 50 mg/kg, sc after 10 mins by microbiological assay; assay type: ADME, organism-based; design: dose 50 mg/kg, route subcutaneous; settings: read-out: Drug uptake; procedure, shortened: as §3
[7] = system: Escherichia coli; assay: Antibacterial activity against Escherichia coli 8 infected in po dosed mouse administered 1 hr post infection; assay type: functional; procedure, shortened: as §1
[8] = Drug level in mouse blood at 50 mg/kg, sc after 4 hrs by microbiological assay; assay type: ADME, organism-based; design: dose 50 mg/kg, route subcutaneous; settings: read-out: Drug uptake; procedure, shortened: as §3
[9] = system: Escherichia coli; assay: Antibacterial activity against Escherichia coli 8 infected in po dosed mouse administered 1 hr and 5 hrs post infection; assay type: functional; procedure, shortened: as §1
[10] = Drug level in mouse blood at 50 mg/kg, po after 2 hrs by microbiological assay; assay type: ADME, organism-based; design: dose 50 mg/kg, route oral; settings: read-out: Drug uptake; procedure, shortened: as §3
[11] = system: Staphylococcus aureus; assay: Antibacterial activity against Staphylococcus aureus Smith infected in po dosed mouse administered 1 hr post infection; assay type: functional; procedure, shortened: as §1
[12] = system: Staphylococcus aureus; assay: Antibacterial activity against Staphylococcus aureus Smith infected in po dosed mouse administered 1 hr and 5 hrs post infection; assay type: functional; procedure, shortened: as §1
[13] = system: Staphylococcus aureus; assay: Antibacterial activity against Staphylococcus aureus Smith infected in sc dosed mouse administered 1 hr and 5 hrs post infection; assay type: functional; procedure, shortened: as §1
[14] = Drug level in mouse blood at 50 mg/kg, sc after 1 hr by microbiological assay; assay type: ADME, organism-based; design: dose 50 mg/kg, route subcutaneous; settings: read-out: Drug uptake; procedure, shortened: as §3
[15] = system: Shigella sonnei; assay: Antibacterial activity against Shigella sonnei after 18 hrs by serial dilution method; assay type: functional; procedure, shortened: as §2
[16] = system: Escherichia coli; assay: Antibacterial activity against Escherichia coli after 18 hrs by serial dilution method; assay type: functional; procedure, shortened: as §2
[17] = Drug level in mouse blood at 50 mg/kg, po after 4 hrs by microbiological assay; assay type: ADME, organism-based; design: dose 50 mg/kg, route oral; settings: read-out: Drug uptake; procedure, shortened: as §3
[18] = Drug level in mouse blood at 50 mg/kg, po after 15 mins by microbiological assay
[19] = Drug level in mouse blood at 50 mg/kg, sc after 30 mins by microbiological assay; assay type: ADME, organism-based; design: dose 50 mg/kg, route subcutaneous; settings: read-out: Drug uptake; procedure, shortened: as §3
[20] = Drug level in mouse blood at 50 mg/kg, sc after 2 hrs by microbiological assay; assay type: ADME, organism-based; design: dose 50 mg/kg, route subcutaneous; settings: read-out: Drug uptake; procedure, shortened: as §3
[21] = system: Staphylococcus aureus; assay: Antibacterial activity against Staphylococcus aureus Oxford after 18 hrs by serial dilution method; assay type: functional; procedure, shortened: as §2
[22] = system: Salmonella typhi; assay: Antibacterial activity against Salmonella typhi after 18 hrs by serial dilution method; assay type: functional, Salmonella enterica subsp. enterica serovar Typhi; settings: Salmonella enterica
Procedure, shortened: (§4)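 MICs by serial dilution on nutrient agar. Inoculum 0.001 mL of undiluted overnight broth culture. Plates incubated 18 h at 37 °C before reading. The S. aureus Russell strain produces β-lactamase and resists benzylpenicillin.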

[23] = system: Proteus mirabilis; assay: Antibacterial activity against Proteus mirabilis 13 infected in sc dosed mouse administered 1 hr and 5 hrs post infection; assay type: functional; procedure, shortened: as §1
[24] = system: Proteus mirabilis; assay: Antibacterial activity against Proteus mirabilis 13 infected in sc dosed mouse administered 1 hr post infection; assay type: functional; procedure, shortened: as §1
[25] = system: Staphylococcus aureus; assay: Antibacterial activity against beta-lactamase producing benzylpenicillin-resistant Staphylococcus aureus Russell after 18 hrs by serial dilution method; assay type: functional; procedure, shortened: as §4
[26] = Drug level in mouse blood at 50 mg/kg, sc after 20 mins by microbiological assay; assay type: ADME, organism-based; design: dose 50 mg/kg, route subcutaneous; settings: read-out: Drug uptake; procedure, shortened: as §3
[27] = Drug level in mouse blood at 50 mg/kg, po after 30 mins by microbiological assay; assay type: ADME, organism-based; design: dose 50 mg/kg, route oral; settings: read-out: Drug uptake; procedure, shortened: as §3
[28] = system: Proteus mirabilis; assay: Antibacterial activity against Proteus mirabilis after 18 hrs by serial dilution method; assay type: functional; procedure, shortened: as §2
[29] = Drug level in mouse blood at 50 mg/kg, iv after 4 hrs by microbiological assay; assay type: ADME, organism-based; design: dose 50 mg/kg, route intravenous; settings: read-out: Drug uptake; procedure, shortened: as §3
[30] = Drug level in mouse blood at 50 mg/kg, po after 20 mins by microbiological assay; assay type: ADME, organism-based; design: dose 50 mg/kg, route oral; settings: read-out: Drug uptake; procedure, shortened: as §3
[31] = Drug level in mouse blood at 50 mg/kg, iv after 1 hr by microbiological assay; assay type: ADME, organism-based; design: dose 50 mg/kg, route intravenous; settings: read-out: Drug uptake; procedure, shortened: as §3
[32] = system: Pseudomonas aeruginosa; assay: Antibacterial activity against cephalosporin-resistant Pseudomonas aeruginosa after 18 hrs by serial dilution method; assay type: functional, organism-based; procedure, shortened: as §4
[33] = Drug level in mouse blood at 50 mg/kg, iv after 20 mins by microbiological assay; assay type: ADME, organism-based; design: dose 50 mg/kg, route intravenous; settings: read-out: Drug uptake; procedure, shortened: as §3
[34] = Drug level in mouse blood at 50 mg/kg, iv after 2 hrs by microbiological assay; assay type: ADME, organism-based; design: dose 50 mg/kg, route intravenous; settings: read-out: Drug uptake; procedure, shortened: as §3
[35] = Drug metabolism in mouse assessed as metabolite level in urine by Sarcina lutea antibacterial assay; assay type: ADME
Procedure, shortened: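 Urine from dosed mice run on paper strip chromatography in butanol-ethanol-water (4:1:5). Active zones located on agar plates seeded with Sarcina lutea.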

[36] = Drug level in mouse blood at 50 mg/kg, iv after 30 mins by microbiological assay; assay type: ADME, organism-based; design: dose 50 mg/kg, route intravenous; settings: read-out: Drug uptake; procedure, shortened: as §3
[37] = system: Morganella morganii; assay: Antibacterial activity against cephalosporin-resistant Proteus morganii after 18 hrs by serial dilution method; assay type: functional, organism-based; procedure, shortened: as §4
[38] = system: Enterobacter cloacae; assay: Antibacterial activity against cephalosporin-resistant Enterobacter cloacae after 18 hrs by serial dilution method; assay type: functional, organism-based; procedure, shortened: as §4
[39] = Drug level in mouse blood at 50 mg/kg, po after 10 mins by microbiological assay; assay type: ADME, organism-based; design: dose 50 mg/kg, route oral; settings: read-out: Drug uptake; procedure, shortened: as §3
[40] = Drug level in mouse blood at 50 mg/kg, iv after 10 mins by microbiological assay; assay type: ADME, organism-based; design: dose 50 mg/kg, route intravenous; settings: read-out: Drug uptake; procedure, shortened: as §3

Structure (SMILES) | CD50 [1] | CD50 [2] | MIC [3] | CD50 [4] | concentration at 1 h [5] | concentration at 10 min [6] | CD50 [7] | concentration at 4 h [8] | CD50 [9] | concentration at 2 h [10] | CD50 [11] | CD50 [12] | CD50 [13] | concentration at 1 h [14] | concentration at 4 h [17] | concentration at 0.5 h [19] | concentration at 2 h [20] | CD50 [23] | CD50 [24] | concentration at 20 min [26] | also measured
CC1=C(C(=O)O)N2C(=O)[C@@H](NC(=O)[C@H](N)c3ccccc3)[C@H]2SC1 [CEPHALEXIN ANHYDROUS] | 0.46 mg/kg | 7.4 mg/kg | 5 mg/L (≈ 14.4 µM) | 17 mg/kg | 8.3 µg/mL | 27 µg/mL | 8.5 mg/kg | < 0.15 µg/mL | 17 mg/kg | 2.5 µg/mL | 0.25 mg/kg | 0.38 mg/kg | 1 mg/kg | 3 µg/mL | 0.56 µg/mL | 13.3 µg/mL | 0.42 µg/mL | 84 mg/kg | 64 mg/kg | 20.5 µg/mL | MIC [15]: 5 mg/L (≈ 14.4 µM); MIC [16]: 12.5 mg/L (≈ 36 µM); concentration at 0.25 h [18]: 23.9 µg/mL; MIC [21]: 1.25 mg/L (≈ 3.6 µM); MIC [22]: 5 mg/L (≈ 14.4 µM); MIC [25]: 5 mg/L (≈ 14.4 µM); concentration at 0.5 h [27]: 21.7 µg/mL; MIC [28]: 12.5 mg/L (≈ 36 µM)
N[C@@H](C(=O)N[C@@H]1C(=O)N2C(C(=O)O)=C(Cc3ccc(C(=O)O)cc3)CS[C@H]12)c1ccccc1 | 1.25 mg/kg | 130 mg/kg | 2.5 mg/L (≈ 5.35 µM) | 60 mg/kg | 2.4 µg/mL | 75.2 µg/mL | >1000 mg/kg | 9.3 µg/mL | 2000 mg/kg | 2.3 µg/mL | 17 mg/kg | 28 mg/kg | 1.8 mg/kg | 48 µg/mL | 1.9 µg/mL | 68.8 µg/mL | 22 µg/mL | 19 mg/kg | 14 mg/kg | 87.4 µg/mL | concentration at 4 h [29]: 2.4 µg/mL; concentration at 20 min [30]: < 1 µg/mL; concentration at 1 h [31]: 25.4 µg/mL; Activity [32]: inactive; concentration at 20 min [33]: 48.2 µg/mL; concentration at 2 h [34]: 4.5 µg/mL; Drug metabolism [35]: metabolite_detected; concentration at 0.5 h [36]: 39.2 µg/mL; Activity [37]: inactive; Activity [38]: inactive; concentration at 0.5 h [27]: 1.6 µg/mL; concentration at 10 min [39]: < 1 µg/mL; concentration at 10 min [40]: 70.3 µg/mL

— ChEMBL document CHEMBL3244187, “Structure--activity relationships in cephalosporins prepared from penicillins. 2. Analogues of cephalexin substituted in the 3-methyl group” (J Med Chem, 1977)
